Measured values published in ChEMBL document CHEMBL4251676, “Precursor-Directed Biosynthesis of Phenylbenzoisoquinolindione Alkaloids and the Discovery of a Phenylphenalenone-Based Plant Defense Mechanism” (J Nat Prod, 2018).
Active and inactive are the calls of the source. The calls are words filed in the database; no cut-off is given here.

Assays:
Type in all cases: functional, organism-based
[1] = test system: Sporobolomyces salmonicolor; test: Antimicrobial activity against Sporidiobolus salmonicolor isolate 549 after 18 hrs
How it was run: (§1)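 Ciprofloxacin and amphotericin B were run alongside as reference antimicrobials.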

[2] = test system: Escherichia coli; test: Antimicrobial activity against Escherichia coli isolate 458 after 18 hrs; how it was run: as §1
[3] = test system: Staphylococcus aureus; test: Antimicrobial activity against methicillin-resistant Staphylococcus aureus isolate 134/93 after 18 hrs

## COc1cc2c3c(ccc(-c4ccccc4)c3c1O[C@@H]1O[C@H](COC(=O)CC(=O)O)[C@@H](O)[C@H](O)[C@H]1O)C(=O)OC2
[1]
  Activity: Active
[2]
  Activity: Active

## O=C(O)CC(=O)OC[C@H]1O[C@@H](Oc2c(O)cc3c4c(ccc(-c5ccccc5)c24)C(=O)OC3)[C@H](O)[C@@H](O)[C@@H]1O
[1]
  Activity: Active
[2]
  Activity: Active

## C[C@@H]1[C@H](O)[C@@H](C)/C=C/C=C/C=C/C=C/C=C/C=C/C=C/[C@H](O[C@@H]2O[C@H](C)[C@@H](O)[C@H](N)[C@@H]2O)C[C@@H]2O[C@](O)(C[C@@H](O)C[C@@H](O)[C@H](O)CC[C@@H](O)C[C@@H](O)CC(=O)O[C@H]1C)C[C@H](O)[C@H]2C(=O)O
[1]
  Activity: Active
[2]
  Activity: Active

## CSCC[C@@H](C(=O)O)n1cc2c3c(c(-c4ccccc4)ccc3c1=O)C(=O)C(O)=C2
[3]
  Activity: inactive
[1]
  Activity: inactive
[2]
  Activity: inactive

## O=C(O)c1cn(C2CC2)c2cc(N3CCNCC3)c(F)cc2c1=O
[1]
  Activity: Active
[2]
  Activity: Active

## COC1=Cc2cn([C@@H](Cc3ccccc3)C(=O)O)c(=O)c3ccc(-c4ccccc4)c(c23)C1=O
[3]
  Activity: inactive
[1]
  Activity: inactive
[2]
  Activity: inactive

## O=C1C(O)=Cc2cn([C@@H](Cc3ccccc3)C(=O)O)c(=O)c3ccc(-c4ccccc4)c1c23
[3]
  Activity: inactive
[1]
  Activity: inactive
[2]
  Activity: inactive

## COc1cc2c3c(ccc(-c4ccccc4)c3c1O)C(=O)OC2OC (configuration not stated)
[3]
  Activity: Active

## O=C1OC(C(=O)O)c2cc(O)c(O[C@@H]3O[C@H](CO)[C@@H](O)[C@H](O)[C@H]3O)c3c(-c4ccccc4)ccc1c23 (some centres not stated)
[1]
  Activity: Active
[2]
  Activity: Active

## O=C1C(O)=Cc2coc(=O)c3ccc(-c4ccccc4)c1c23
[3]
  Activity: Active

## CC(C)C[C@H](C(=O)O)n1cc2c3c(c(-c4ccccc4)ccc3c1=O)C(=O)C(O)=C2
[3]
  Activity: inactive
[1]
  Activity: inactive
[2]
  Activity: inactive

## O=C1C(O)=Cc2c3n(c(=O)c4ccc(-c5ccccc5)c1c24)[C@H](C(=O)O)CS3
[3]
  Activity: inactive
[1]
  Activity: inactive
[2]
  Activity: inactive

## COC1=Cc2cn([C@@H](Cc3c[nH]c4ccccc34)C(=O)O)c(=O)c3ccc(-c4ccccc4)c(c23)C1=O
[3]
  Activity: inactive
[1]
  Activity: inactive
[2]
  Activity: inactive

## CC(C)C[C@@H](C(=O)O)n1cc2c3c(c(-c4ccccc4)ccc3c1=O)C(=O)C(O)=C2
[3]
  Activity: inactive
[1]
  Activity: inactive
[2]
  Activity: inactive

## O=C1C(O)=Cc2cn([C@H](Cc3ccccc3)C(=O)O)c(=O)c3ccc(-c4ccccc4)c1c23
[3]
  Activity: inactive
[1]
  Activity: inactive
[2]
  Activity: inactive

## O=C1OC(O)c2cc(O)c(O)c3c(-c4ccccc4)ccc1c23 (configuration not stated)
[3]
  Activity: Active

## COC1=Cc2cn([C@@H](Cc3ccc(O)cc3)C(=O)O)c(=O)c3ccc(-c4ccccc4)c(c23)C1=O
[3]
  Activity: inactive
[1]
  Activity: inactive
[2]
  Activity: inactive

## O=C1OC(C(=O)O)c2cc(O)c(O)c3c(-c4ccccc4)ccc1c23 (configuration not stated)
[1]
  Activity: Active
[2]
  Activity: Active

## O=C1C(O)=Cc2cn(CCO)c(=O)c3ccc(-c4ccccc4)c1c23
[3]
  Activity: inactive
[1]
  Activity: inactive
[2]
  Activity: inactive

## COC1=Cc2cn([C@H](CC(C)C)C(=O)O)c(=O)c3ccc(-c4ccccc4)c(c23)C1=O
[3]
  Activity: inactive
[1]
  Activity: inactive
[2]
  Activity: inactive

## COC1OC(=O)c2ccc(-c3ccccc3)c3c(O)c(O)cc1c23 (configuration not stated)
[3]
  Activity: Active

## COC1=Cc2cn([C@H](Cc3ccccc3)C(=O)O)c(=O)c3ccc(-c4ccccc4)c(c23)C1=O
[3]
  Activity: inactive
[1]
  Activity: inactive
[2]
  Activity: inactive

## O=C1C(O)=Cc2cn(CCCC[C@@H](C(=O)O)n3cc4c5c(c(-c6ccccc6)ccc5c3=O)C(=O)C(O)=C4)c(=O)c3ccc(-c4ccccc4)c1c23
[3]
  Activity: inactive
[1]
  Activity: inactive
[2]
  Activity: inactive

## O=C1OCc2cc(O)c(O)c3c(-c4ccccc4)ccc1c23
[1]
  Activity: Active
[2]
  Activity: Active
